NOD2 RIPK2 PPI = NOD2-RIPK2 binding disruptors in cells, primary screen, fluorescence, CHO cells, BLA complementation | Receptor-interacting serine/threonine-protein kinase 2 (Homo sapiens), O43353 | CCF4 ratio | inhibition, % at 4.98 µM | actives 0.38% (n = 360,000); in the data active means inhibition above about 21%;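 further: 0% = vehicle only and 100% = reference blocker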
MC4R barr agon = MC4R agonists recruiting beta-arrestin, primary screen, cell-based, luminescence, agonist arm of biased-ligand search; actives 0.98% (n = 360,000); AID 540308, 2011; activation, % at 8.9 µM; U2OS MC4R beta-arrestin complementation; percent of melanotan II response, DMSO zero; Melanocortin receptor 4 (Homo sapiens), P32245;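 active means activation above a per-plate cutoff, the mean activation of sample wells on that plate plus 3 SD, cut at about 8% in these data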
beta cell repl = inducers of MIN6 beta-cell proliferation, primary screen, ATP luminescence, uHTS; MIN6 cells proliferation, ATPlite luminescence, 48 h; cells starved in 0.2% serum; 100% = growth in 10% serum; proliferation, % at 10 µM; actives 0.29% (n = 330,000); AID 2380, 2010;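 active means compounds whose signal lies at least 3.5 SD above the mean of all wells on their plate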;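 further: 0% = DMSO-treated cells in low-serum medium and 100% = 10% serum control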
TLR9-MyD88 inh = inhibitors of TLR9-MyD88 association in cells, primary screen, cell-based, CHO, BLA complementation, fluorescence; Toll-like receptor 9 (Homo sapiens) + Myeloid differentiation primary response protein …; CCF4 FRET ratio; inhibition, % at 4.98 µM; actives 0.21% (n = 340,000);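 active means inhibition above the mean over all tested compounds plus 3 SD, cut at about 21% in these data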;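 further: 0% = DMSO only wells and 100% = clavulanate BLA inhibitor control wells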
TLR4-MyD88 BLA = inhibitors of TLR4-MyD88 association in cells, primary screen, cell-based, HeLa CL3-4, BLA complementation, FRET ratio; inhibition, % at 8.4 µM; actives 0.18% (n = 200,000); AID 861, 2007; Toll-like receptor 4 (Homo sapiens) + Myeloid differentiation primary response protein …; HeLa CL3-4 TLR4/MyD88 BLA complementation; in the data active means inhibition above about 25%;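 further: 0% = vehicle and 100% = reference inhibitor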
Target sequence (O00206 whole entry, looked up): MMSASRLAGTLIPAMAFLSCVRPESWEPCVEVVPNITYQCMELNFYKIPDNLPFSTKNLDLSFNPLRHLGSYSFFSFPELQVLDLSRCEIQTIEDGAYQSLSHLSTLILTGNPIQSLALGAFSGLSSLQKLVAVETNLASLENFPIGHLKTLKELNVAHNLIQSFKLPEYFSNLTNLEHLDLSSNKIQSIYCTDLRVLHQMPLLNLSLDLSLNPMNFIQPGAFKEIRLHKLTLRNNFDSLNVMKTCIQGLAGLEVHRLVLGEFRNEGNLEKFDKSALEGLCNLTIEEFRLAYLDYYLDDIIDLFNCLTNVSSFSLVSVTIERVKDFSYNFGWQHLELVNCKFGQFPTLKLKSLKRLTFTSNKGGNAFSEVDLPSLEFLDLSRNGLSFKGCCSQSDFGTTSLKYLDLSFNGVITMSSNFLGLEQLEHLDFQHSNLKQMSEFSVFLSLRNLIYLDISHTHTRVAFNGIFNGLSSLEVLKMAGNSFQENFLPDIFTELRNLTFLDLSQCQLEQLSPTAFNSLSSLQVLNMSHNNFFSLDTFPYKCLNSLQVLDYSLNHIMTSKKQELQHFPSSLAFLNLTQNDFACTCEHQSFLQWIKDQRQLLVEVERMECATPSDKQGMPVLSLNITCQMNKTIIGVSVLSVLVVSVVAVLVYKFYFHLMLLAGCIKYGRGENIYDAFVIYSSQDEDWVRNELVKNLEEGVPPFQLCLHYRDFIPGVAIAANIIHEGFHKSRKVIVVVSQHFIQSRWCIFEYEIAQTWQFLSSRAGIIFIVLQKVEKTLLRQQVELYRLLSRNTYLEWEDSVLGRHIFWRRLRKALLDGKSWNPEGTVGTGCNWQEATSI
Target sequence (Q99836 whole entry, looked up): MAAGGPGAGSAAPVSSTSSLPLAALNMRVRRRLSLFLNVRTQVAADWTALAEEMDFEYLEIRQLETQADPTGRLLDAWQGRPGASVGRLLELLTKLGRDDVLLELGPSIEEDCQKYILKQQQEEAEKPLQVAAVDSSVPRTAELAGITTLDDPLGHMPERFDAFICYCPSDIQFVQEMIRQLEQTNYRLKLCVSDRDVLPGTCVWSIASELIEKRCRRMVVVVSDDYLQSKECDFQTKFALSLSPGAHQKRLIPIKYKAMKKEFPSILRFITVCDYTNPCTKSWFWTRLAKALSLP
MC4R antagonist = MC4R antagonists of cAMP signaling, primary screen, cell-based, TR-FRET, antagonist arm of biased-ligand search | MC4R-expressing cells, MTII-stimulated cAMP, LANCE TR-FRET | Melanocortin receptor 4 (Homo sapiens), P32245 | AID 540295, 2011 | inhibition, % at 6.5 µM | actives 0.48% (n = 360,000);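 active means inhibition above its plate's cutoff, the mean of tested wells on that plate plus 3 SD, cut at about 29% in these data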;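 further: 0% = Melanotan II alone and 100% = Melanotan II plus saturating MCL0020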
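Test system: U2OS cells stably expressing human melanocortin 4 receptor (MC4R); also added: Melanotan II challenge; compound: 6.5 µM single dose; timing: 30-min compound preincubation, 1-h Melanotan II challenge, 1-h detection, room temperature; signal: Eu-cAMP/anti-cAMP TR-FRET, emission 671 nm; repeats: one well per compound, no replicates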
* = called active by the depositor; . = not tested or not shown. Most compounds without a hit are left out; they make up all but 2.1% or so of the library.

SMILES | NOD2 RIPK2 PPI | MC4R barr agon | beta cell repl | TLR9-MyD88 inh | TLR4-MyD88 BLA | MC4R antagonist
Cc1ccc(NC(=O)Nc2ccc3c(c2)N(C)C(=O)CS3)nc1 | -2.0 | 9.4* | -3.8 | -4.9 | 1.9 | 10.4
O=c1c2ccccc2oc2cc(OCc3ccc(F)cc3)cc(O)c12 | -8.6 | -0.2 | 3.8 | 0.9 | . | 2.9
Cc1ccc(S(=O)(=O)N2CCN(C(=O)CCC(=O)Nc3ccc(Br)c(C)c3)CC2)cc1 | -5.8 | -0.7 | . | -0.6 | . | 0.1
CC(C)(C)c1cc(/C=N/O)cc(C(C)(C)C)c1O | -0.1 | -0.9 | 0.0* | -7.2 | -2.4 | 11.1
Cc1nc2ccccc2c(=O)n1-c1cccc(NC(=O)c2cccs2)c1 | -1.8 | -3.4 | -0.5 | -8.2 | . | 4.9
O=C(NCCc1ccc(Cl)cc1)C1CCC(CNc2nc(=S)[nH]c3ccccc23)CC1 (centres undefined) | -3.4 | 16.5* | -6.7 | -0.5 | -4.0 | 6.8
COc1ccc(OCc2nnc(NC(=O)Nc3ccccc3F)s2)cc1 | -1.4 | 8.3* | -4.6 | 0.9 | . | 14.1
Cc1ccc(C(=O)Nc2cccc(C(F)(F)F)c2)cc1NC(=O)c1c[nH]c2cc(C(F)(F)F)ccc2c1=O | -2.2 | -1.5 | 3.5 | 3.0 | . | 13.3
O=C(CNc1ccc2ccccc2c1)N/N=C/c1ccc([N+](=O)[O-])o1 | 3.1 | 11.3* | -5.7 | -1.8 | -7.2 | -9.1
CC(C)c1ccc(S(=O)(=O)/N=C2/C=C(Sc3ncn[nH]3)C(=O)c3ccccc32)cc1 | 1.8 | -0.7 | . | 10.5 | -9.6 | 29.4*
CC(CCC(=O)NN)C1CCC2C3CCC4CC(O)CCC4(C)C3CCC12C (centres undefined) | -5.6 | 1.9 | . | 3.1 | . | -0.7
COc1ccc(N(CC(=O)N2CCOCC2)S(C)(=O)=O)cc1OC | -3.3 | 1.6 | -3.8 | -5.4 | . | 1.0
O=C(CCC(=O)Nc1ccccc1)NCCO | -10.6 | 0.6 | -2.2 | -9.2 | 2.6 | -4.5
CCc1cc2cc(C(=O)Nc3ccccc3F)sc2s1 | 4.4 | 9.0* | -3.2 | 12.0 | -1.9 | -1.6
COCCn1c(=NC(=O)c2cc(Cl)sc2Cl)sc2cc(S(N)(=O)=O)ccc21 | -4.5 | 9.3* | -1.9 | -5.8 | -13.2 | 16.7
Cc1ccc(NC(=O)c2ccc([N+](=O)[O-])o2)c(C)c1 | -2.3 | -0.8 | -3.6 | 8.0 | 9.6 | 2.6
N#Cc1cccc2c1-c1ccccc1/C2=N/NC(N)=S | 6.2 | 17.1* | -3.0 | -5.1 | . | -47.3
Cc1ccc(Nc2nc(-c3cccnc3)nc3ccccc23)cc1 | -9.6 | -0.8 | -2.9 | -6.6 | . | 5.2
CCCc1nn(C)c(C(=O)Nc2ccc3ccccc3c2)c1Cl | -5.0 | 9.4* | -1.7 | 3.2 | 4.7 | 13.5
COc1ccc(CC(=O)Nc2ccc(N3CCN(c4ccc(OC)cc4)CC3)c(C#N)c2)cc1 | -11.8 | 8.6* | -0.9 | -12.3 | -12.4 | 2.4
COc1cc2c(cc1CN1CCN(C(=O)c3cc(OC)c(OC)c(OC)c3)CC1)OCO2 | 4.5 | -0.9 | -1.9 | -10.4 | . | 19.0
COc1ccc(-c2nc(NC(=O)c3ccc(OCC(=O)Nc4ccc(F)cc4)c(OC)c3)sc2C)cc1 | -12.9 | 44.6* | -5.4 | -3.7 | 2.8 | 4.1
Cc1ccc2nc(-c3ccc(SCC(=O)Nc4nnc(C)s4)nc3)[nH]c2c1 | -4.0 | 10.5* | 0.0 | 1.0 | -16.7 | 7.6
Cc1ccc(SCC(=O)Nc2ccc(-c3nc4ccccc4[nH]3)cc2)cc1 | -5.5 | 8.3* | 0.0 | 5.0 | -3.1 | 5.1
CN(C)C(=O)c1cccc(-c2cnc3c(NC=O)cc(-c4ccccc4N(C)C)cn23)c1 | -0.7 | 9.2* | . | . | . | -33.3
